High-throughput results (PubChem BioAssay)
This is a sample that favours compounds with a hit; in the whole collection about 1.7% have one here.
F508del corr = CFTR F508del correction in bronchial cells | activity (quench increase), % at 7.58 µM | CFBE cells, YFP halide quenching; stimulated with forskolin plus potentiator P3; % fluorescence drop versus neutral controls | 350,000 compounds, 0.36% hits;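 active means mean added fluorescence quench of at least 8% versus neutral control, with both replicates also reaching 8%; inconclusive means only one of the mean or replicate conditions met; inactive means mean below 8% and not both replicates reaching 8%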;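 further: cells transiently co-express mutant CFTR-F508del with the halide-sensitive YFP; corrector assay measuring rescue of mutant channel to the surface after 24 h compound exposure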
Ecoli rRNA inh = inhibits bacterial ribosomal RNA function over humanized ribosomes; E. coli WT GFP vs humanized-ribosome RFP mutants, fluorescence, 24 h; active compounds read low; DMSO median 0, no signal -100; GFP signal change (wild-type ribosome), % (test concentration not listed); 350,000 compounds, 1.6% hits; AID 720706;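 active means significant combined selectivity score with lowered wild-type GFP, culture density cut under 30%, mutant RFP and density less affected; inactive means any of these conditions unmet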
CaV13 ICDI inh = Primary screen for inhibitors of IQ motif and Ca2+-dependent inactivation inhibitor domain binding in CACNA1D, Förster resonance energy transfer in living cells, …. 340,000 compounds, 0.098% hits. inhibition, % at 12.3 µM. HEK cells, CFP/YFP FRET ICDI-IQ, plate reader, 10 min; percent FRET-ratio fall versus neutral wells;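 active means mean replicate inhibition of at least 30% and at least 1% of replicates passing that level; inconclusive means only one of the two criteria is met; inactive means neither criterion is met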
Cneo AK release = Cryptococcus neoformans lysis via adenylate kinase release | C. neoformans lysis, adenylate kinase release luminescence, 4 h; normalised: neutral wells 0, clomiphene wells 100 | lysis activity, % at 15 µM | 360,000 compounds, 0.2% hits | AID 651654;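 active means mean lysis activity across replicates of at least 80%, whatever share of replicates individually reach that level; inactive means mean lysis activity below 80%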
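Test system: log-phase Cryptococcus neoformans yeast cells; Quantity: yeast cell density of 5 × 10^6 cells/mL; Buffer or medium: YPD; Doses: single compound concentration per well; Timing: 4 h at 37 °C static, read 1 h later; Measured by: AK luminescence; Read-out basis: lysis from increased AK signal; Control set: Clomiphene as positive control.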
HepG2 cytotox = cytotoxic compounds in HepG2 cells; shares compounds with Ecoli rRNA inh; HepG2 viability, ATP luminescence, 72 h; activity change, negative = cytotoxicity, unspecified at 26 µM; 30 tested, under 10 active;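 active means compounds whose fitted half-maximal signal-loss concentration is at most twice their highest valid dose; inconclusive means flat curve with 30 to 70% signal loss, or poor fit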
AID977621 = growth inhibition of wild-type GFP E. coli, dose response, H69 mutant RFP, cherry-pick. AID 977621. 1,900 tested, under 10 active. shares compounds with Ecoli rRNA inh. activity change, negative = inhibition at 50 µM. E. coli wild-type GFP strain growth, fluorescence, 24 h;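 active means Wild-type ribosome reporter drop at least double the humanized mutant ribosome reporter drop, growth loss under a set limit; inconclusive means no clear call, values can overlap the other calls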;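 further: wild-type GFP and H69 mutant RFP strains grown together 50/50 in each well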
AID977628 = E. coli growth inhibition, wild-type GFP versus h24 humanized RFP strain, dose response, h24 mutant RFP vs wild-type GFP, cherry-pick; shares compounds with Ecoli rRNA inh; E. coli WT GFP strain growth, fluorescence, 24 h; activity change, negative = inhibition at 50 µM; 1,900 tested, under 10 active;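 active means compound lowering the normal-ribosome reporter at least twice as much as the humanized-ribosome reporter, growth loss under a set limit; inconclusive means no clear call, values can overlap the other calls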;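 further: wild-type GFP and h24 humanized RFP strains co-cultured 1 to 1 per well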
Hits are given with their value; 0 = inactive; ? = inconclusive; - = no result shown.

SMILES | F508del corr | Ecoli rRNA inh | CaV13 ICDI inh | Cneo AK release | AID977621 | AID977628 | others
CCOc1cc(NCc2ccccc2)c2ncn(C(C)C)c2c1 | 0 | 0 | 0 | 0 | - | -
O=C(O)c1cc(-c2cccs2)nn1-c1cccc(Cl)c1 | 0 | -33.1 | 0 | 0 | 0 | ?
CC(C(=O)Nc1nc2ccccc2s1)n1cc([N+](=O)[O-])cn1 (stereo not drawn) | 0 | -18.4 | 0 | - | 0 | -
O=[N+]([O-])c1ccc(NN=Cc2ccccc2O)nc1 | 0 | 0 | 0 | 0 | - | -
C[C@@H]1CCCCO[C@@H](CN(C)C(=O)Nc2ccccc2)[C@H](C)CN([C@H](C)CO)C(=O)c2cc(NC(=O)C3CCCCC3)ccc2O1 | 0 | - | - | 0 | - | -
COC(=O)CC#C[C@H](C)[C@@H](NS(=O)(=O)c1ccc([N+](=O)[O-])cc1)C(C)(C)C | 0 | -13 | 0 | - | ? | ?
O=C(CSc1ccc2ccccc2c1)Nc1ccncc1 | 0 | 0 | 0 | 0 | - | -
O=S(=O)(Nc1ccc(-c2cnco2)cc1)c1ccccc1 | 0 | -24.7 | 0 | - | 0 | -
O=C(NC(=S)Nc1nc(-c2cccc([N+](=O)[O-])c2)cs1)c1cc(Cl)ccc1Cl | 0 | 0 | 0 | 0 | - | -
COc1cccc(CN2CCC3(CC2)CN(S(C)(=O)=O)[C@@H](CO)c2[nH]c4cc(OC)ccc4c23)c1 | 0 | 0 | - | - | - | -
CCCC(=O)N1CCC2(CC1)CN[C@@H](CO)c1[nH]c3cc(OC)ccc3c12 | 0 | 0 | - | - | - | -
CC(=O)Nc1ccc(NS(=O)(=O)c2ccc(Cl)s2)cc1 | 0 | -20 | 0 | - | - | ?
N#Cc1nc(Cc2ccccc2)oc1N1CCCC1 | 0 | -23.0 | 0 | - | - | ?
Fc1cccc(Cc2c(-c3ccco3)nc3c4ccccc4ccn23)c1 | 0 | -21 | 0 | 0 | 0 | -
COc1ccc(-c2csc(NC(=O)c3ccccc3S(C)(=O)=O)n2)cc1 | 0 | -35.9 | 0 | - | 0 | ?
CCCC#Cc1ccc2c(c1)O[C@H](CN(C)C(=O)COC)[C@@H](C)CN([C@H](C)CO)S2(=O)=O | 0 | 0 | - | 0 | - | -
COc1ccc2c3c([nH]c2c1)[C@@H](CO)N(Cc1ccccc1)CC31CN(CC2CC2)C1 | - | 0 | - | - | - | -
O=C(Nc1ccc(Nc2ccccc2)cc1)c1c(Cl)cccc1Cl | - | -34.5 | 0 | 0 | 0 | -
Cc1noc(C)c1S(=O)(=O)Nc1ccc2c(c1)C(=O)N([C@H](C)CO)C[C@H](C)[C@H](CN(C)C(=O)Nc1ccc3c(c1)OCO3)O2 | 0 | 0 | - | 0 | - | -
CCC1CCCCN1C(=O)CSc1nnc(-c2ccc(Cl)cc2)o1 (stereo not drawn) | 0 | 0 | 0 | 0 | - | -
COCCCNC(=O)[C@@]1(CCS(=O)(=O)c2ccccc2)COC(c2ccc(OCCCO)cc2)=N1 | 0 | - | - | 0 | - | -
CC(C)[C@@H]1CC[C@@H](C)C[C@H]1O | 0 | -14.3 | 0 | 0 | 0 | ?
CCCNC(=O)N1[C@H](CO)[C@H]2c3ccccc3N(C(=O)NC(C)C)C[C@H]21 | 0 | 0 | - | 0 | - | -
Cc1ccc(NCC(=O)c2ccc(C)cc2)cc1 | 0 | -18.0 | 0 | 0 | 0 | 0
Cc1cc(Cl)ccc1OCCCC(=O)OCC(N)=O | 0 | -18.1 | 0 | 0 | 0 | ?
SMILES | F508del corr | Ecoli rRNA inh | CaV13 ICDI inh | Cneo AK release | AID977621 | AID977628 | others
CCOC(=O)c1c(C)c(C(=O)NCCOC)c(C)n1CC | 0 | 0 | 0 | 0 | - | -
CCCC[n+]1ccn(-c2nc3ccccc3nc2[N-]S(=O)(=O)c2cccs2)c1 | 0 | -25.8 | 0 | 0 | - | 0
COc1ccccc1C(=O)Nc1cccc2cccnc12 | 0 | -30 | 0 | 0 | 0 | -
COc1cc(C(=O)NCCCNc2nc3cc(C)cc(C)c3cc2C#N)cc(OC)c1OC | - | - | 0 | 0 | - | -
Cc1ccc(-c2c[n+](CC(=O)OCc3ccccc3)c3n2CCC3)cc1 | - | -14.4 | 0 | 0 | 0 | 0
COc1ccc2c3c([nH]c2c1)[C@@H](CO)N(CC1CC1)CC31CN(C(=O)c2cccc(F)c2)C1 | 0 | 0 | - | - | - | -
O=C(CN1CCOCC1)N[C@@H]1CC[C@@H](CCNC(=O)Nc2cc(F)ccc2F)O[C@H]1CO | 0 | 0 | - | 0 | - | -
CC(C)C#Cc1cnc2c(c1)C(=O)N([C@H](C)CO)C[C@H](C)[C@H](CN(C)Cc1ccc3c(c1)OCO3)O2 | - | 0 | - | 0 | - | -
COc1ccc2c3c([nH]c2c1)[C@H](CO)N(C(=O)C1CCCC1)CC31CN(Cc2cccc(F)c2)C1 | 0 | 0 | - | - | - | -
CN(Cc1cccc(F)c1)C(=O)CN1CCN(S(=O)(=O)c2ccc3c(c2)OCCCO3)CC1 | 0 | 0 | 0 | 0 | - | -
Cc1nn2c(NCc3ccccn3)cc(C(C)(C)C)nc2c1-c1ccccc1 | 0 | 0 | 0 | 0 | - | -
Cc1ccc(NC(=O)C2CCN(c3cnccn3)CC2)cc1 | 0 | 0 | 0 | - | - | -
COc1ccccc1NC(=O)N1C[C@@H]2[C@H](c3ccccc31)[C@H](CO)N2C(=O)C1CC1 | 0 | - | - | 0 | - | -
O=C(O)c1ccccc1-c1ccccc1C(=O)Nc1ccc2c(c1)CCC2 | 0 | -21 | 0 | 0 | 0 | -
CN(C)S(=O)(=O)c1ccc(C(=O)OCC(=O)NCc2ccccc2)cc1 | 0 | 0 | 0 | 0 | - | -
O=C(O)c1cc([N+](=O)[O-])ccc1NCc1ccccc1 | 0 | -25 | 0 | - | - | - | HepG2 cytotox=0
COc1cccc(C(=O)Nc2ccc3c(c2)OC[C@@H](C)N(CC2CC2)C[C@H](C)[C@H](OC)CN(C)C3=O)c1 | 0 | 0 | - | 0 | - | -
COC(=O)c1cc(S(=O)(=O)NCc2ccc3c(c2)OCO3)cn1C | 0 | -13.0 | 0 | 0 | 0 | 0
O=C(Nc1cccc2cccnc12)c1ccccc1Cl | 0 | 0 | 0 | 0 | - | -
Cc1ccc(S(=O)(=O)N[C@H]2CC[C@H](CCNC(=O)C3CCCC3)O[C@H]2CO)cc1 | 0 | 0 | - | 0 | - | -
O=C(C[C@H]1CC[C@@H](NC(=O)C2CCC2)[C@@H](CO)O1)NC1CCCCC1 | 0 | 0 | - | 0 | - | -
c1coc(CSc2ncnc3c2oc2ccccc23)c1 | 0 | -22.9 | 0 | 0 | 0 | 0
c1ccc(CNc2ncnc3sccc23)cc1 | 0 | -21.3 | 0 | 0 | - | ?
COc1ccc(Br)c(-c2nc(CS(=O)(=O)c3ccc(F)cc3)no2)c1 | 0 | -26.6 | 0 | - | - | 0
C[C@H](NC(=O)C[C@H]1C[C@@H]2c3cc(NC(=O)Cc4ccncc4)ccc3O[C@@H]2[C@H](CO)O1)c1ccccc1 | 0 | 0 | - | 0 | - | -
